# Only some compounds are listed: those with a hit (about 1.3% of all), similar ones and a draw of the others.
# PP5 primary: inhibitors of human protein phosphatase 5 (PP5); inhibition, % at 6.7 µM; 320,000 compounds, 0.18% hits; purified PP5c, OMFP substrate fluorescence; P53041;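 active = inhibition above the campaign's mean inhibition across all tested compounds plus 3 SD, cut at about 9.5% in these data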;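 note: 0% = DMSO only and 100% = 100 µM cantharidin control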
# NR2E3 ag-1: agonists of human nuclear receptor NR2E3; Q9Y5X4; GST-NR2E3/biotin-RetCOR TR-FRET, 1536-well; inhibition of corepressor binding, % at 4.78 µM; 320,000 compounds, 0.12% hits;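 active = percent inhibition above the cutoff of mean plus 3 SD of all tested compounds, set per screening campaign, cut at about 20% in these data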;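 note: 0% = DMSO wells and 100% = biotin wells as full block of FRET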
#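 System: GST-tagged NR2E3 plus biotinylated RetCOR corepressor; Amount: 1.35 nM GST-tagged NR2E3 final; Dosing: single nominal compound dose of 4.8 µM; Schedule: 5 h incubation at 4 °C; Technique: TR-FRET with europium anti-GST and streptavidin-D2, 340 nm excitation; Controls: biotin wells as high control, 0.6% DMSO wells as low control.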
# PP1 inh: PP1-alpha (human) inhibition in PP5 counter-screen | P62136 | purified PP1alpha, OMFP fluorescence | inhibition, % at 6.7 µM | 320,000 compounds, 0.9% hits | AID 2235;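 active = inhibition above the mean inhibition of all tested compounds plus 3 SD, computed separately for each screening campaign, cut at about 15% in these data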
# Target sequence (P62136 whole entry, looked up): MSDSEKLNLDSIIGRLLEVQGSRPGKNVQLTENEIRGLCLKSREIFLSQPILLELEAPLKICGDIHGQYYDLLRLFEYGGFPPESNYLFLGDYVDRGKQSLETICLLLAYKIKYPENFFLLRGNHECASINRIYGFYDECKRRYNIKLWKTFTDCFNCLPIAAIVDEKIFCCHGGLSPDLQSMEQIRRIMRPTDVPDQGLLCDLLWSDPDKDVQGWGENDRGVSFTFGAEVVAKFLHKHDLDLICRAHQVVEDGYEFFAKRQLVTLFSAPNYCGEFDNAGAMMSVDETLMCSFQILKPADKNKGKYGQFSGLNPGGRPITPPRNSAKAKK
# NR2E3 ag-2: human photoreceptor-specific nuclear receptor agonism; Q9Y5X4; CHO-S Gal4-NCOR/VP16-NR2E3 two-hybrid, luciferase; inhibition of corepressor binding, % at 3.98 µM; 360,000 compounds, 0.35% hits;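 active = inhibition above the mean of all tested compounds plus 3 SD, cut at about 70% in these data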;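 note: 0% = DMSO with NR2E3 transfected cells and 100% = cells lacking NR2E3 construct; higher means lower luciferase signal from less NR2E3 corepressor binding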
# NR2E3 ag confirm: NR2E3 (human) agonism, confirmation; shares compounds with NR2E3 ag-1; cell-free NR2E3 corepressor release, TR-FRET, 5 h; activation (reported as inhibition), % at 3.98 µM; 360 compounds, 39% hits; AID 2379; in the data active = activation above about 20%
# PPARg-NCOR2 ag: PPARg-NCOR2 interaction agonism, NR2E3 counter-screen | shares compounds with NR2E3 ag-1 | TR-FRET PPARg-NCOR2 coregulator interaction, biochemical | inhibition, % at 3.98 µM | 360 compounds, 45% hits | AID 504787; in the data active = inhibition above about 20%;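 note: 0% = DMSO vehicle and 100% = wells without protein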
# Active calls of the source: *; / = not tested or not shown.
SMILES,PP5 primary,NR2E3 ag-1,PP1 inh,NR2E3 ag-2,NR2E3 ag confirm,PPARg-NCOR2 ag
COc1ccc(-n2c(=S)[nH]c3c(oc4ccccc43)c2=O)cc1,4,53*,-1,-35,39*,38*
O=C(CNC(=O)c1ccccc1F)NCc1ccncc1,/,/,/,-12,/,/
Cc1ccc(NC(=O)CCCCCC2NC(=O)NC2C)cc1 (centres undefined),1,87*,-4,-19,90*,92*
CC1NC(=O)NC1CCCCCC(=O)Nc1ccc(F)c(Cl)c1 (centres undefined),0,90*,0,-4,88*,91*
S=C(c1ccc(-c2cccc(Cl)c2)o1)N1CCCCC1,0,30*,-1,-149,17,11
CC(=O)NC(CSc1cc(C)nc2ccc(Br)cc12)C(=O)O (centres undefined),0,25*,2,-22,11,67*
Cc1ccc(NC(=O)CN2C(=O)C(=O)N(C3CCCC3)C2=O)c(Cl)c1,0,11,-1,18,/,/
CCCC(=O)Nc1nnc([C@H]2C[C@H](O)[C@@H](CO)O2)s1,/,/,/,-11,/,/
O=C(COC(=O)c1ccc([N+](=O)[O-])cc1Cl)Nc1cccnc1Cl,-3,3,-3,-29,/,/
CCCCC1=CC2=C(c3ccco3)C(=O)C(C)(OC(=O)c3ccc(OC)cc3)C(=O)C2=CN1C1CCCC1 (centres undefined),5,47*,5,/,8,13
COC(=O)C[C@H]1C[C@H]2c3cc(NC(=O)NC4CCCC4)ccc3O[C@H]2[C@@H](CO)O1,/,/,/,-9,/,/
CCOC(=O)COc1cc(Br)c(/C=N/Nc2ccccc2)cc1OC,2,26*,1,28,1,1
Cc1ccc(C(=O)C2=C(O)C(=O)N(Cc3cccnc3)C2c2ccc(Cl)c(Cl)c2)o1 (centres undefined),1,32*,30*,-4,23*,20*
Cc1ccc(C(=O)C2=C(O)C(=O)N(Cc3cccnc3)C2c2ccc(OC(C)C)cc2)o1 (centres undefined),-1,22*,20*,13,6,13
COC(=O)c1sc(NC(=S)NNC(=O)c2c(Br)c(C)nn2C)c(C(=O)OC)c1C,2,62*,2,-2,9,5
CCN(C(=O)COC(=O)C1CCN(S(=O)(=O)c2c(Cl)cccc2Cl)CC1)C1CCCCC1,4,0,3,-16,/,/
Cc1ccc(C2C(C(N)=S)=C(N)OC3=C2C(=O)CC(C)(C)C3)cc1 (centres undefined),1,26*,3,-1,-1,65*
N#C/C(=C\c1cccnc1)C(=O)Nc1ccc(O)cc1F,2,1,-1,-16,/,/
COCC(C)N1C(=O)Cc2c1nc(N)c1c(N)nc(N3CCN(c4ccccc4F)CC3)c(C#N)c21 (centres undefined),8,-3,11,-4,/,/
CCCCC1=CC2=C(c3ccco3)C(=O)C(C)(OC(=O)c3ccc(OC)cc3)C(=O)C2=CN1c1ccc(OC)cc1 (centres undefined),2,34*,16*,-20,-3,5
CCOC(=O)c1c(NC(=O)CSc2nnc(Cc3ccccc3)o2)sc(C(C)=O)c1C,-1,32*,-1,10,-5,5
COc1cccc2cc(C(=O)C3=C(O)C(=O)N(c4cc(C)on4)C3c3cccs3)oc12 (centres undefined),2,33*,23*,-10,36*,42*
COc1ccc(C(C#N)=Cc2ccc(N(C)CCC#N)cc2)cc1,/,/,/,-138,/,/
Cc1c(Br)c(=O)oc2c(C)c(O)ccc12,-6,21*,-1,5,1,0
Cc1ccsc1C(=O)N1CCCC(N(C)Cc2ccccc2)C1 (centres undefined),-1,5,0,-5,/,/
CN1CCN(c2nc(-c3ccc(Cl)cc3)nc3ccccc23)CC1,/,/,/,-56,/,/
Cc1cc(C)c(Cn2c(=O)n(CCCC(=O)NCc3ccco3)c(=O)c3sccc32)c(C)c1,0,27*,8,8,4,-5
CCCCn1c(NC(=O)c2ccccc2)c(C#N)c2nc3ccccc3nc21,/,/,/,-9,/,/

# Screens from PubChem.
